PRMT1 FP inh = PRMT1 (human) inhibition, primary screen | 1.3% of 370,000 active | inhibition, % at 2.79 µM | recombinant PRMT1, activity-based probe fluorescence polarization;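 active = inhibition above about 21% made by adding two undisclosed values, limit read from the data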
SIAE inh = blocks human sialic acid acetylesterase; Q9HAT2; SIAE FP-Rh probe binding, fluorescence polarization; inhibition, % at 9.66 µM; 0.69% of 370,000 active;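 active = inhibition above a cutoff: mean of compounds within the control limits plus 3 SD of those, cut at about 17% in these data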
mABHD4 FP = inhibits mouse alpha/beta hydrolase domain 4; inhibition, % at 8.92 µM; purified mABHD4, FP-Rh probe fluorescence polarization; 0.54% of 370,000 active; AID 720543;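 active = inhibition exceeding the mean over every tested compound plus 3 SD, cut at about 30% in these data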
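System: mouse ABHD4 enzyme, wild type / Medium: HEPES pH 7.0, NaCl, Pluronic buffer / Reagent: FP-Rh activity-based fluorescent probe / Control set: S159A mutant high control, sample median low control / Detection: fluorescence polarization with parallel and perpendicular emission, 525/598 nm / Schedule: 45 min + 60 min at 25 °C / Compound dosing: 8.92 µM, single dose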
TCR-CD3 inh = blocks the human TCR-CD3 interaction | 0.37% of 360,000 active | TAMRA-labeled TCR probe fluorescence, biochemical | inhibition, % at 9.4 µM; in the data active = inhibition above about 19%;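 note: recombinant mutant TCR 2C K166C tagged with TAMRA read by polarization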
HTRA1 inhibitor = inhibitors of human serine peptidase HTRA1. Q92743. recombinant HTRA1, FP-rhodamine activity-based probe, fluorescence polarization. inhibition, % at 5.96 µM. 0.5% of 340,000 active; in the data active = inhibition above about 36%
Target sequence (Q92743 whole entry, looked up): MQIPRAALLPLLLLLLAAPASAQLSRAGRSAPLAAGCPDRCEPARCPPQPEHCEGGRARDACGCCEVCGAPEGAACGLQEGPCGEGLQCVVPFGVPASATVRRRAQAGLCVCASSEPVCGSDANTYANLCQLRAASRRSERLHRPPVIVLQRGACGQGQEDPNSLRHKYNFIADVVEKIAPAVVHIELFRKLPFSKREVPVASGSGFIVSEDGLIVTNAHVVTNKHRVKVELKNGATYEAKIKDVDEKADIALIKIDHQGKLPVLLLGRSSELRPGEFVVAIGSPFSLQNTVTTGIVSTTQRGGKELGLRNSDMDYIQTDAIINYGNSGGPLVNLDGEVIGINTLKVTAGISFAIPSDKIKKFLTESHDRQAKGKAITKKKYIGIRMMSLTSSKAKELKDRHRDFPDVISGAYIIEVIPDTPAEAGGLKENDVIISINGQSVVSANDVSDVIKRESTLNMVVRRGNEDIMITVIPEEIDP
PRMT1 inh conf = PRMT1 (human) inhibition, FP confirmation | shares compounds with PRMT1 FP inh | recombinant His-PRMT1, activity-based probe fluorescence polarization | inhibition, % at 2.79 µM | 42% of 3,300 active | AID 687036;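 active = mean inhibition across replicates above the hit cutoff derived for the earlier primary screen, cut at about 22% in these data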
ABHD4 confirm = ABHD4 (mouse) inhibition, FP confirmation. purified mABHD4, FP-Rh probe fluorescence polarization. shares compounds with mABHD4 FP. 55% of 1,800 active. inhibition, % at 8.92 µM;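 active = mean inhibition across replicates above the hit cutoff set in the primary screen, cut at about 30% in these data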
Hits are given with their value; - = inactive; . = no result shown. Most compounds without a hit are left out; they make up all but 2.5% or so of the library.

SMILES	PRMT1 FP inh	SIAE inh	mABHD4 FP	TCR-CD3 inh	HTRA1 inhibitor	PRMT1 inh conf	others
Cc1ccc(C)c2[nH]c(=O)c(CN(Cc3ccc4c(c3)OCO4)Cc3nnnn3Cc3ccco3)cc12	28	-	-	-	-	-
CCCCCC(=O)Nc1cc(S(=O)(=O)O)cc2cc(S(=O)(=O)O)cc(O)c12	45	-	49	-	-	57	ABHD4 confirm=64
COc1ccc(/C=C/C(=O)c2ccc(OC)cc2OC)cc1	-	-	-	-	-	.
COc1ccc(CNC(=O)OC2CC3CC2[C@H]2CCCCN2C3)cc1 (stereo partly specified)	-	-	-	.	.	.
Cc1ccc(CN[C@@H]2CC[C@@]34CCCN3C(=O)CCC[C@H]4C2)cc1	-	-	-	.	.	.
Cc1ccc2cc(CN(Cc3ccc4c(c3)OCO4)Cc3nnnn3Cc3ccco3)c(=O)[nH]c2c1C	61	-	-	-	-	-
COc1ccc(-c2n[nH]c(=S)n2/N=C/C=C\c2ccccc2OC)cc1	-	-	-	-	-	.
O=c1ccc2cc(O)c(O)cc2o1	32	-	50	-	-	-	ABHD4 confirm=-
C(#Cc1ccccc1)C[N+]1(CC#Cc2ccccc2)CCCC1	-	-	-	-	-	.
COc1ccc(C2c3[nH]c4ccccc4c3CCN2C(=O)Cc2nonc2C)c(F)c1 (stereo unspecified)	-	-	-	-	-	.
CCC1CCCCN1C(=O)Nc1cc(Cl)ccc1OC (stereo unspecified)	-	-	-	-	-	.
COCCN(C(=S)Nc1ccc(OC)c(Cl)c1)C1CCN(C(C)C)CC1	-	-	-	-	-	.
O=C(O)/C(=C\c1ccc(-c2ccccc2[N+](=O)[O-])o1)c1ccccc1	-	-	-	-	-	.
Cn1c(Cc2ccccc2)nnc1SCC(=O)NC1CCCC1	-	-	-	-	-	.
c1cn2cc(-c3ccc4c(c3)OCO4)nc2s1	35	-	-	-	-	46
Cc1ccc(/C=N/n2cc(-c3ccccc3)[nH]c2=S)s1	27.8	-	-	-	-	-
Cc1[nH]c2ccccc2c1C1=CC(=O)C=CC1=O	96	-	78	-	-	93	ABHD4 confirm=81
COCCN(C(=O)Nc1ccccc1OC)c1nc2ccccc2s1	-	-	-	-	-	.
O=C(O)CCCN1C(=O)/C(=C\c2ccco2)SC1=S	28	-	31	-	-	-	ABHD4 confirm=-
N#CC1=C(N)n2c(s/c(=C\c3ccco3)c2=O)=C(C#N)C1c1ccco1 (stereo unspecified)	41	-	32	-	-	-	ABHD4 confirm=-
COc1ccc(N2C(=O)CC(NC3CC3)C2=O)cc1 (stereo unspecified)	31.7	-	-	-	-	-
O=C(O)c1cccc(-n2cccc2/C=C\[N+](=O)[O-])c1	36	-	-	-	-	-
CCOc1ccc(N2C(=O)CC(NCCc3c[nH]c4ccccc34)C2=O)cc1 (stereo unspecified)	31	-	-	-	-	-
CCC(NC(=S)NC1CCCCC1)c1ccc(C(C)C)cc1 (stereo unspecified)	-	-	-	-	-	.
COc1cccc(-c2cnc(C(O)c3c(C)cccc3C)[nH]2)c1 (stereo unspecified)	-	-	-	-	.	.
SMILES	PRMT1 FP inh	SIAE inh	mABHD4 FP	TCR-CD3 inh	HTRA1 inhibitor	PRMT1 inh conf	others
Cn1c(N)c(C(=O)COC(=O)/C=C/c2ccc(Cl)c(Cl)c2)c(=O)n(C)c1=O	-	-	-	-	-	.
O=C1OC(/C(=C\Nc2cc(Cl)ccc2O)[N+](=O)[O-])c2ccccc21 (stereo unspecified)	29	-	42	-	-	-	ABHD4 confirm=-
COC(=O)[C@]12C[C@H](CC(=O)N3CCN(C(=O)C4CC4)CC3)C(=O)N(Cc3ccco3)C1=C[C@H](C(C)C)O[C@@H]2C1CC1	-	-	-	.	.	.
O=C(O)C1Nc2c(C(F)(F)F)ccc(Cl)c2C2C=CCC12 (stereo unspecified)	33.5	-	35.9	-	-	28.3
COc1ccc(C2=CC(c3ccco3)n3ncnc3N2)cc1 (stereo unspecified)	.	.	.	.	-	.
Nc1nnc(CC(=O)N/N=C/c2cccc([N+](=O)[O-])c2)s1	-	-	-	-	-	.
CCOC(=O)C1CCCN(S(=O)(=O)c2cc3c(cc2Cl)NC(=O)CO3)C1 (stereo unspecified)	34	-	-	-	-	-
O=C(NCc1ccc(F)cc1F)[C@@H]1CCCN1C(=O)[C@@H]1CCCN1C(=O)c1ccccc1	-	-	-	-	.	.
CCn1nc(C)cc1-c1nnc(SCC(=O)Nc2ccccc2)n1CCCOC	-	-	-	-	-	.
CN(C)CCCOc1nc2c(c(=O)n(C)c(=O)n2C)n1C	-	-	-	-	-	.
COC(=O)C1=C(C)N(Cc2ccc(C)cc2)C(=O)/C1=C\c1ccc(O)c(OC)c1	27	-	33	-	-	-	ABHD4 confirm=47
O=C(/C=C/c1ccc(-c2ccccc2[N+](=O)[O-])o1)c1ccccc1	28	-	32	-	-	-	ABHD4 confirm=-
CC(=O)c1ccc(COC(=O)c2cc3ccccc3oc2=O)cc1	-	-	-	-	-	.
COc1ccc(Cl)cc1C(=O)NNC(=O)C1COc2ccccc2O1 (stereo unspecified)	-	-	-	-	-	.
CCOC(=O)C1=C(N)n2c(s/c(=C/c3ccco3)c2=O)=C(C(=O)OC)C1c1ccco1 (stereo unspecified)	36	-	39	-	-	-	ABHD4 confirm=-
COc1ccc(N2CCN(C(=O)C(Cc3ccccc3)NC(=O)c3ccccc3)CC2)cc1 (stereo unspecified)	-	-	-	-	-	.
COc1ccccc1-n1ccnc(SCC(=O)NCc2ccccc2Cl)c1=O	-	-	-	-	-	.
CCOc1ccc(C(=O)OCC(=O)N2CC(C)OC(C)C2)cc1OCC (stereo unspecified)	-	-	-	-	-	.
O=C(/C=C/c1ccc(F)cc1)c1ccccc1Br	-	-	-	-	-	.
CCn1c(C)nc2cc(C(=O)N/N=C/c3ccc(O)c(O)c3O)ccc21	43	-	35	66	-	43	ABHD4 confirm=44
O=C(NC(CC1=CCCCC1)c1ccccc1)C(F)(F)F (stereo unspecified)	-	-	-	-	.	.
COc1ccc(N2C(=O)CC(N3CCC(c4nc5ccccc5[nH]4)CC3)C2=O)cc1 (stereo unspecified)	53.5	-	-	-	-	-
O=C1C=CC(=O)N1c1ccc2c(c1)C(NC(=O)C(F)(F)F)c1ccccc1-2 (stereo unspecified)	91.2	-	-	-	-	86.5
Cc1ccc(-c2c3c(nc4sc(C(N)=O)c(N)c24)CCCC3)o1	32	-	-	-	-	-
CNC(=O)/C=C1\NC(C)(C)Cc2ccccc21	41	-	-	-	-	55
CCCc1cc(=O)oc2cc(OCC(=O)NC3CC(C)(C)NC(C)(C)C3)ccc12	-	-	-	-	-	.

Assay outcomes (PubChem)
